The list is not random: actives were taken first. Their share in the collection is about 4.5%.
TAAR1 antag – antagonists of human TAAR1; hit rate 1.5% among 360,000; inhibition, % at 3 µM; AID 624466; CHO RD-HGA16 TAAR1, Fluo-8 calcium fluorescence, antagonist;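 active means inhibition above a per-plate cutoff, the mean inhibition of test compounds on that plate plus 3 SD, cut at about 49% in these data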
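Test system: RD-HGA16 CHO cells with stable hTAAR1 and Gα16 / Probe or stimulus: EC80 β-phenethylamine stimulus / Times: seeding 17-24 h prior, 75-min 37 °C, 30-min RT dye loading / Detection: Fluo-8 calcium-sensitive fluorescence / Read-out basis: % inhibition scaled between DMSO and EC80 PEA controls / Repeats: singlicate, one well per test compound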
GPR7 antagonist – antagonists of human GPR7 (neuropeptides B/W receptor 1). P48145. GPR7-expressing cells, fluorescence antagonist assay. inhibition, % at 4.4 µM. hit rate 1.1% among 290,000. AID 1861; in the data active means inhibition above about 16%, passing the limit was not always enough;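 further: cells stimulated with the agonist NPW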
OX1R antag-1 – OX1R (human) antagonism. O43613. OX1R-expressing cells, FRET antagonist read-out. inhibition, % at 6.6 µM. hit rate 1.8% among 330,000. AID 485270; in the data active means inhibition mostly above about 38%, no sharp cut-off; inactive means mostly below about 40%
Target sequence (O43613 whole entry, looked up): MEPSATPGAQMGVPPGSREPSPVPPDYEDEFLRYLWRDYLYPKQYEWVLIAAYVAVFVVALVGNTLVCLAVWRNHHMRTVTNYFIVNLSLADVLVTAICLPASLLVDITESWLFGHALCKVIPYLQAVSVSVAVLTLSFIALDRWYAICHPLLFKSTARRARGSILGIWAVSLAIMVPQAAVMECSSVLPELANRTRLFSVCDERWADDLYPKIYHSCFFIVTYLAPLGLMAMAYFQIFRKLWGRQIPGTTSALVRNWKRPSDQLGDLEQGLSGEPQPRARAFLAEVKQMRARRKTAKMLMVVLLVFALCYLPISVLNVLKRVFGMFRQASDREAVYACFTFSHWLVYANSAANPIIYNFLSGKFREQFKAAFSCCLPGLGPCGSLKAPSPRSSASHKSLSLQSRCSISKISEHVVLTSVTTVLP
CHO parental Ca – counter-screen for OX1R antagonists: effect in parental CHO cells; parental CHO-K1, ATP-induced calcium, Fluo-8 fluorescence; inhibition, % at 5.6 µM; hit rate 0.63% among 330,000;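 active means inhibition above that plate's mean sample inhibition plus 3 SD, cut at about 26% in these data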
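Test system: untransfected parental CHO cell line; also added: ATP stimulus; dosing: 5.6 µM, single dose; signal: calcium-sensitive Fluo-8 fluorescence; measure: percent inhibition of ATP-evoked calcium rise, normalized to controls; benchmarks: low control ATP plus DMSO, high control DMSO only; replication: one well per compound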
TAAR1 agonist – agonists of human TAAR1. Q96RJ0. CHO RD-HGA16 TAAR1, Fluo-8 calcium fluorescence; vehicle wells 0%, saturating PEA agonist 100%. activation, % at 3 µM. hit rate 0.99% among 360,000. AID 624467;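 active means activation above the mean activation of all test compounds in the run plus 3 SD, cut at about 38% in these data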
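Assay system: CHO-derived RD-HGA16 cells with stable Gα16 and human TAAR1; timing: 17-24 h seeding, 75 min 37 °C dye, 30 min RT; read-out: % activation from peak over basal fluorescence ratio, DMSO-to-PEA scaled; measured by: kinetic Fluo-8 calcium fluorescence; benchmarks: low control DMSO, high control PEA (EC100); doses: 3 µM single concentration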
OX1R antag-2 – blocks the human orexin 1 receptor; O43613; AID 434989; inhibition, % at 5 µM; hit rate 0.43% among 330,000; CHO/OX1R cells, Fluo-8 calcium fluorescence, orexin A;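 active means inhibition above its plate's threshold, mean inhibition of all tested compounds on the plate plus 3 SD, cut at about 37% in these data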
TAAR1 ag conf – human TAAR1 agonism, confirmed; shares compounds with TAAR1 agonist; CHO RD-HGA16 TAAR1, Fluo-8 calcium fluorescence; scaled: DMSO 0%, maximal phenethylamine 100%; activation, % at 3 µM; hit rate 82% among 2,400; AID 651783;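 active means activation above a cutoff set at the run's mean compound activation plus 3 SD, cut at about 39% in these data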
Ga16 ag counter – nonselective agonist in parental cells, TAAR1 agonist counter-screen | shares compounds with TAAR1 agonist | CHO-Ga16 parental, Fluo-8 calcium fluorescence; normalized to maximal ATP response, DMSO zero | activation, % at 3 µM | hit rate 50% among 2,400;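 active means activation above the run cutoff, the mean activation over all tested wells plus 3 SD, cut at about 12% in these data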
TAAR1 desensitize – TAAR1 response desensitization, agonist counter-screen; shares compounds with TAAR1 agonist; CHO RD-HGA16 hTAAR1, Fluo-8 calcium, beta-PEA response inhibition; AID 651951; inhibition, % at 3 µM; hit rate 46% among 2,400;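 active means inhibition above the run cutoff, the mean inhibition of all test compounds plus 3 SD, cut at about 49% in these data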;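 further: beta-PEA stimulus applied at its EC80; loss of beta-PEA calcium signal after compound pretreatment read as receptor desensitization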
Ga16 antag count – counter-screen for TAAR1 agonists: nonselective Ga16 antagonists; shares compounds with TAAR1 agonist; CHO-Ga16 ATP-induced calcium, Fluo-8 fluorescence; inhibition, % at 3 µM; hit rate 39% among 2,400; AID 651952;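 active means inhibition above the plate's mean compound inhibition plus 3 SD, computed per plate, cut at about 22% in these data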
Large screens that a line does not name were inactive (follow-up assays come after a bar, where shown).

COc1cccc(/C=N/Nc2nc(Nc3ccccc3)nc(-n3nc(C)cc3C)n2)c1O	TAAR1 antag 76, TAAR1 agonist 84 | TAAR1 ag conf 49 | Ga16 ag counter 47 | TAAR1 desensitize 76 | Ga16 antag count 63
COC(=O)C1=C(C(=O)OC)C2CCCC1C1N=NN(c3ccccc3)C21 (stereo not drawn)	none (no result: GPR7 antagonist, OX1R antag-1, CHO parental Ca, OX1R antag-2)
CC(=O)c1c(C)nc2ccccc2c1N	none
CCOc1ccc([C@@H]2CC=C(C(=O)O)[C@H](c3ccc(F)cc3)N2S(=O)(=O)c2ccc(C)cc2)cc1	none (no result: GPR7 antagonist)
NCCOc1ccc(C23CC4CC(CC(C4)C2)C3)cc1	TAAR1 agonist 81 | TAAR1 ag conf 94 | Ga16 ag counter 60 | TAAR1 desensitize 81 | Ga16 antag count 76
NC(=O)c1nsc(C(=O)N(c2ccc3c(c2)OCCO3)C(C(=O)NCC2CCCO2)c2ccc(F)cc2)c1N (stereo not drawn)	none
O=C(N[C@H](C(=O)N1CCC[C@H]1C(=O)NCCc1ccccc1Cl)C1CCCCC1)C1CC1	TAAR1 agonist 46 (no result: GPR7 antagonist, OX1R antag-1, CHO parental Ca, OX1R antag-2) | TAAR1 ag conf 73 | Ga16 ag counter inactive | TAAR1 desensitize 78 | Ga16 antag count inactive
Cc1cc(O)cc(=O)n1-c1cccc(C(F)(F)F)c1	none (no result: GPR7 antagonist, OX1R antag-1, CHO parental Ca, OX1R antag-2)
COc1ccc(/C=C/C(=O)OCC(=O)NCc2ccccc2Cl)cc1OC	none (no result: GPR7 antagonist)
C[C@H](CO)N1C[C@H](C)[C@@H](CN(C)C(=O)Nc2ccccc2)OCc2cn(nn2)CCCC1=O	none (no result: GPR7 antagonist, OX1R antag-1, CHO parental Ca, OX1R antag-2)
CCCc1c2ccccc2nc2ccccc12	TAAR1 agonist 70 | TAAR1 ag conf inactive | Ga16 ag counter inactive | TAAR1 desensitize inactive | Ga16 antag count inactive
O=C1Nc2c(Cl)cc(Cl)cc2C12Nc1ccccc1S2 (stereo not drawn)	none (no result: GPR7 antagonist, OX1R antag-1, CHO parental Ca, OX1R antag-2)
COc1ccc(-c2csc(C(O)c3ccc(F)c(F)c3)n2)cc1 (stereo not drawn)	TAAR1 antag 77.3, TAAR1 agonist 57.3 (no result: GPR7 antagonist, OX1R antag-1, CHO parental Ca, OX1R antag-2) | TAAR1 ag conf 51.5 | Ga16 ag counter 33.2 | TAAR1 desensitize 70.1 | Ga16 antag count 53.2
Cc1nnc(SCC(=O)Nc2sc3c(c2C#N)CCCC3)[nH]c1=O	none
C=CCOC(=O)C(C#N)c1nc2ccccc2nc1N1CCN(Cc2ccccc2)CC1 (stereo not drawn)	none
Cc1ccc(-n2sc3ccccc3c2=O)cc1S(=O)(=O)N1CCCCC1	TAAR1 agonist 70.1 | TAAR1 ag conf inactive | Ga16 ag counter 14.1 | TAAR1 desensitize inactive | Ga16 antag count inactive
COc1ccc(NC(=O)N(C)C[C@H]2OCc3cn(nn3)CCCC(=O)N([C@H](C)CO)C[C@@H]2C)cc1	none (no result: GPR7 antagonist, OX1R antag-1, CHO parental Ca, OX1R antag-2)
CC(=O)Nc1ccc2c(=O)n(-c3ccccc3)sc2c1	TAAR1 antag 68.6, TAAR1 agonist 83.1 (no result: GPR7 antagonist, OX1R antag-1, CHO parental Ca, OX1R antag-2) | TAAR1 ag conf 131.4 | Ga16 ag counter 51.4 | TAAR1 desensitize 101.8 | Ga16 antag count 51.7
CCCn1cnnc1CNC(=O)[C@@H](Cc1ccccc1)NC(=O)[C@H]1O[C@@H](n2ccc(=O)[nH]c2=O)[C@H](O)[C@@H]1O	none (no result: GPR7 antagonist, OX1R antag-1, CHO parental Ca, OX1R antag-2)
COc1ccc(S(=O)(=O)Nc2ccc(S(=O)(=O)N3CCCC3)cc2)cc1	none
O=C(CCC(=O)N/N=C/c1ccccc1O)NCc1ccccc1	TAAR1 agonist 42 | TAAR1 ag conf 57 | Ga16 ag counter inactive | TAAR1 desensitize inactive | Ga16 antag count inactive
COc1ccccc1C(=O)N/C(=C/c1ccc(Br)cc1)C(=O)N1CCOCC1	none (no result: GPR7 antagonist, OX1R antag-1, CHO parental Ca, OX1R antag-2)
Cc1cccc(C(=O)NC(NCCc2ccccc2)C(Cl)(Cl)Cl)c1 (stereo not drawn)	TAAR1 antag 61, TAAR1 agonist 80 | TAAR1 ag conf 69 | Ga16 ag counter inactive | TAAR1 desensitize inactive | Ga16 antag count inactive
Cc1ccc(C(=O)Nc2nc(C(N)Cc3ccc(C(F)(F)F)cc3)cs2)cc1 (stereo not drawn)	TAAR1 agonist 65 (no result: GPR7 antagonist, OX1R antag-1, CHO parental Ca, OX1R antag-2) | TAAR1 ag conf 52 | Ga16 ag counter 29 | TAAR1 desensitize inactive | Ga16 antag count 43
Cc1ccc(S(=O)(=O)N2CCCCC2)c2nsnc12	none
Cc1ccc(NC(=O)c2ccc3nsnc3c2)c(Cl)c1	TAAR1 agonist 57.1 | TAAR1 ag conf inactive | Ga16 ag counter inactive | TAAR1 desensitize inactive | Ga16 antag count inactive
Cc1cccc(C(CC(=O)NCCc2ccccc2)c2ccccc2)c1O (stereo not drawn)	TAAR1 agonist 66 | TAAR1 ag conf 92 | Ga16 ag counter inactive | TAAR1 desensitize 61 | Ga16 antag count inactive

Screening results from PubChem.
